High-throughput results as filed in PubChem BioAssay.
TbHK1 inh = blocks Trypanosoma brucei hexokinase 1 activity; recombinant TbHK1, G6PDH-coupled NADH A340; inhibition, % at 10 µM; 220,000 compounds, 0.11% hits;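 active means inhibition of 50% or more in the single-dose primary screen; inactive means inhibition below 50%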
p97 inhibitor = human p97 ATPase inhibition; P55072; recombinant p97 ATPase, Kinase-Glo ATP luminescence, 3 h; inhibition, % at 8 µM; 220,000 compounds, 0.42% hits; in the data active means inhibition above about 15%;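 further: 0% = DMSO vehicle and 100% = wells lacking enzyme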
Target sequence (P55072 whole entry, looked up): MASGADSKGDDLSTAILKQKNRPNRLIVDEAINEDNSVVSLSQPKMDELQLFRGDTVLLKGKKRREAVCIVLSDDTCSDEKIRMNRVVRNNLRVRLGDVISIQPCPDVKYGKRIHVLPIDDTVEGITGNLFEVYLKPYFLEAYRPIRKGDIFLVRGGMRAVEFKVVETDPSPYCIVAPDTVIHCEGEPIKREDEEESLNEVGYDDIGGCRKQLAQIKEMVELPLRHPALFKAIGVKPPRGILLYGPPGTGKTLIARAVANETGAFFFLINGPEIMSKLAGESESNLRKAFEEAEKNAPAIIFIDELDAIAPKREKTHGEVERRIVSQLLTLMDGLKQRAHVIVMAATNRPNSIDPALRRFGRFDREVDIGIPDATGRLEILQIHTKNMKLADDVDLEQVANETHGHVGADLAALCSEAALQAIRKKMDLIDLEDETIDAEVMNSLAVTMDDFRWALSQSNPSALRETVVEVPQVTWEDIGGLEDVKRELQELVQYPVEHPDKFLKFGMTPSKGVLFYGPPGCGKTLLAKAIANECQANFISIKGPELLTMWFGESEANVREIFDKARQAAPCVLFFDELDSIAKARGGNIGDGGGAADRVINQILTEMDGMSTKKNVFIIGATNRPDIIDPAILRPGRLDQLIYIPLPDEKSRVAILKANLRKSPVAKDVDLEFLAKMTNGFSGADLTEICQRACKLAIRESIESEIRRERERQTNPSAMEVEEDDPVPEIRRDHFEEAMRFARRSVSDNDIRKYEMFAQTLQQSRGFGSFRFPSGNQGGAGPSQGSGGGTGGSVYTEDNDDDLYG
Runt-CBFb FRET = inhibitors of human RUNX1 Runt domain binding to CBFb | 220,000 compounds, 0.46% hits | Cerulean-Runt/Venus-CBFb FRET ratio 530/480, 1 h | inhibition, % at 20 µM | Q01196+Q13951;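 active means inhibition over about 50% at 20 µM in the single-dose screen, limit read from the data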;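 further: 0% = DMSO wells and 100% = excess unlabeled CBFb competitor control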
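Assay system: Cerulean-Runt domain fusion protein, energy donor; Signal: fluorescence energy transfer, 422 nm excitation, 530/480 nm emission; Timing: 1 h compound exposure, room temperature; Control set: unlabeled CBFb; Medium: Tris buffer pH 7.5 with salts and BSA; Compound: single test concentration of 20 µM, 1% DMSO final; Probe or stimulus: Venus-CBFb 100 nM.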
RanGTP-Impb inh = disruptors of Ran-importin-beta complex formation – biochemical, FRET, CFP-Ran, YFP-importin-beta, homogeneous, primary screen; inhibition, % (concentration not given with the values); cell-free CFP-Ran/YFP-importin-beta FRET ratio; 300,000 compounds, 1.1% hits;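 active means more than half of the replicate wells show a fall in the fluorescence ratio signal beyond about 16%, limit read from the data, passing the limit was not always enough; inconclusive means exactly half of the replicate wells pass the set limit; inactive means fewer than half of replicates pass the limit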;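 further: 0% = DMSO wells and 100% = Ran loaded with GDP instead of GTP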
Runt-SMMHC FRET = inhibitors of human RUNX1 Runt domain binding to CBFb-SMMHC. inhibition, % at 20 µM. Q01196+Q13951. Cerulean-Runt/Venus-CBFb-SMMHC FRET ratio 530/480, 1 h. 220,000 compounds, 0.74% hits;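 active means mean inhibition across duplicate retests at 20 µM reaching about 50%, limit read from the data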;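 further: 0% = DMSO wells and 100% = wells with excess untagged CBFb-SMMHC; inhibitors lower the FRET ratio by blocking Runt binding to CBFb-SMMHC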
Hck-Nef inh = blocks Nef-activated human Hck kinase; Recombinant Hck-YEEI plus Nef, Z-Lyte FRET kinase assay; 220,000 compounds, 0.68% hits; inhibition, % at 20 µM;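 active means Hck-Nef kinase inhibition above about 50%, limit read from the data; inactive means inhibition below that limit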;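 further: 0% = DMSO with Hck plus Nef and 100% = Hck alone without Nef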
Active calls of the source: *; ? = inconclusive; · = no result shown. Rows were chosen to be rich in hits. Some 2.1% of all compounds tested hit in one or more screens of this group.

SMILES	TbHK1 inh	p97 inhibitor	Runt-CBFb FRET	RanGTP-Impb inh	Runt-SMMHC FRET	Hck-Nef inh
COc1ccc(NC(=O)/C(Cl)=C(/Cl)S(=O)(=O)Cc2ccccc2)cn1	0	14	9	1	1	0
CCCCC(CC)Cn1c(N)c(C#N)c2nc3ccccc3nc21 (configuration not stated)	11	1	44	49*	101*	6
O=C(/C=C/c1ccccc1)c1ccccn1	-6	3	21	23*	22	1
N#Cc1c(N)nc2c3c(sc(=N)c2c1N)NC(=O)CC3c1c(F)cccc1Cl (configuration not stated)	-4	7	8	85*	9	13
Cc1cc2ccccc2c(=O)[nH]1	-16	-2	-1	2	1	-2
COc1ccc(C(=O)N2CCN(c3nc4cc(C)ccc4cc3C#N)CC2)c(OC)c1	-6	-3	8	3	10	3
Cc1c(C(=O)NCCN(C)C)oc2ccc(S(=O)(=O)N3CCC4(CC3)OCCO4)cc12	·	·	·	23*	·	·
O=S(=O)(Nc1nccs1)c1ccc(Br)cc1	-3	1	-2	-3	2	19
Cc1nc(Cl)sc1C(=O)O	55*	-5	-2	9	-1	1
CN(C)S(=O)(=O)N1CCC(Oc2cccc(C(=O)N3CCCCCCC3)c2)CC1	·	·	·	5	·	·
CCCN=C1N/C(=C\c2ccco2)C(=O)N1c1ccccc1	-29	4	-4	-4	-36	26
CCOC(=O)c1cc2c3ccccc3n(CC)c2nc1N	1	-5	-2	2	-6	1
N#CC(c1nc2ccccc2nc1N1CCOCC1)S(=O)(=O)c1ccccc1 (configuration not stated)	-19	2	14	16*	3	-14
CC(=O)c1sc(Nc2nc3ccc(F)cc3s2)nc1C	3	0	59*	47*	79*	37
COc1cc2c(C(=O)Nc3ccc4c(c3)OCO4)cn(CC(C)C)c(=O)c2cc1OC	-28	-2	-14	22*	1	8
CCN(CC(=O)Nc1cc(Cl)ccc1C)C(=O)c1oc2ccc(OC)cc2c1C	·	·	·	2	·	·
O=C(Cn1nnc(-c2ccccc2F)n1)OCC(=O)c1ccccc1	-1	-3	2	-3	-1	-7
CCOC(=O)/C(=N\O)C1=NC(C)(C)Cc2ccccc21	-1	3	-3	0	-6	6
CN(C)c1ccc(-c2ccc3c(=O)c4ccccc4n(C)c3c2)cn1	·	·	·	19*	·	·
CC(C)CN1C=C2C(=O)C(C)(OC(=O)C3CCCC3)C(=O)C=C2C=C1c1ccsc1 (configuration not stated)	-26	·	-1	-4	7	28
O=C1COc2ccc(-c3csc(NCC4CCCO4)n3)cc2N1 (configuration not stated)	-4	5	6	4	4	25
COc1ccc2nc(NCCCNC(=O)c3cc(OC)c(OC)c(OC)c3)c(C#N)cc2c1	11	0	57*	126*	38	6
CCCCn1c(N)c(N(CCOC)C(=O)CN2C(=O)c3ccccc3C2=O)c(=O)[nH]c1=O	·	·	·	6	·	·
CCOCC(=O)N1CCN(c2ccccc2OC)CC1	1	-3	-1	-1	-2	-7
Cc1ccc(C(=O)Nn2cnc3ccccc3c2=O)cc1C	·	·	·	-1	·	·
SMILES	TbHK1 inh	p97 inhibitor	Runt-CBFb FRET	RanGTP-Impb inh	Runt-SMMHC FRET	Hck-Nef inh
COc1ccc(C(=O)NCCNc2nc3ccc(C)cc3cc2C#N)cc1	·	·	·	65*	·	·
CCN(CC)CCNc1cc(C)c(C#N)c2nc3ccccc3n12	·	·	·	11	·	·
CC(C)(Oc1ccc(Cl)cc1)C(=O)OCC(=O)NCCc1ccccc1	·	·	·	2	·	·
N=c1oc2c3c4c(cc2cc1C(=O)Nc1ccccc1)CCCN4CCC3	0	12	32	133*	61*	1
O=C(Nc1nc2ccccc2n1CCN1CCOCC1)c1ccc(COc2ccccc2Br)o1	-23	4	2	2	4	7
N#C/C(=C(/O)c1ccc([N+](=O)[O-])o1)c1nc2ccccc2[nH]1	-33	6	5	-1	11	40
COCCCNC(=O)C(C#N)c1nc2ccccc2nc1N1CCCC1 (configuration not stated)	-9	5	·	54*	·	2
CCOC(=O)c1cc2c(=O)n3ccccc3nc2n(CCCOC)c1=NC(=O)c1ccncc1	-11	3	65*	0	92*	34
CC(OC(=O)c1nsc(Cl)c1Cl)C(=O)NCCc1ccccc1 (configuration not stated)	·	·	·	1	·	·
CCN1CCN(c2cc(=O)n(-c3cc(Cl)ccc3C)c(=O)[nH]2)CC1	19	2	0	72*	-2	0
COCC(=O)N1CCCN(c2nc3c(C)cccc3cc2C#N)CC1	-9	2	8	57*	38	10
CC(C)OCCCn1c(=NC(=O)c2ccncc2)c(C#N)cc2c(=O)n3ccccc3nc21	-19	4	10	57*	46	109*
Cc1cc(/C=C2\SC(=S)N(C)C2=O)c(C)n1-c1cccc(O)c1	-6	-1	-15	36*	-48	-9
N#Cc1c2c(c(Nc3ccc(O)cc3)n3c1nc1ccccc13)CCC2	-1	-2	1	-2	-17	0
COc1cc(OC)c(C2CC(=O)N3CN(c4ccc(C)cc4)CSC3=C2C#N)cc1OC (configuration not stated)	-22	3	101*	-93	101*	2
O=Cc1ccc(O)c2ncccc12	-9	5	43	9	74*	-1
CCOC(=O)C1CCN(C(=O)c2cc3c(=O)n4ccccc4nc3n2C)CC1	-15	-1	22	?	51*	13
CCOc1ccc2nc(NCCNC(=O)Nc3cccc(C)c3)c(C#N)cc2c1	8	6	88*	-2	38	4
CCC1(C(=O)OC)CCc2c(cc(OC)c3ccccc23)C1=O (configuration not stated)	-6	-4	3	4	1	7
O=C(Cn1nnc(-c2ccc(F)cc2)n1)OCC(=O)c1ccccc1	3	1	-1	20*	-6	8
Cc1onc(-c2c(Cl)cccc2Cl)c1C(=O)c1c[nH]c(C(=O)NCC2CCCO2)c1 (configuration not stated)	4	7	-1	-2	-4	-7
O=C(CN1C(=O)CSc2ccc(S(=O)(=O)N3CCOCC3)cc21)NCc1cccnc1	0	1	0	2	1	17
O=C(Cc1ccc(NC2=NC3CS(=O)(=O)CC3S2)cc1)N1CCN(c2ccc(F)cc2)CC1 (configuration not stated)	·	·	·	11	·	·
